Laboratory results from article PMC4824005 (Nature structural & molecular biology, 2015).

Test system: Shc1 phosphorylated at Tyr239 and Tyr240 in MCF10A cells
Assay: Immunoblot of dual Shc1 phosphorylation in MCF10A cells
Assay type: cell-based
Conditions: 1ng/mL EGF, 3 min
Outline: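 MCF10A cells (STR-authenticated, mycoplasma-free) were kept in HuMEC medium and held 16 h in growth-factor-free medium before pretreatment with test compound and EGF stimulation. Cells were lysed in RIPA buffer containing protease and phosphatase inhibitors. Lysates were separated by SDS-PAGE, transferred to nitrocellulose and immunoblotted with phospho-Shc and total Shc antibodies.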

B1: EGF: EGF, used at 1ng/mL to stimulate MCF10A cells (protein, UniProt P01133 23-1207, looked up)
Pro-epidermal growth factor: PQHWSCPEGTLAGNGNSTCVGPAPFLIFSHGNSIFRIDTEGTNYEQLVVDAGVSVIMDFHYNEKRIYWVDLERQLLQRVFLNGSRQERVCNIEKNVSGMAINWINEEVIWSNQQEGIITVTDMKGNNSHILLSALKYPANVAVDPVERFIFWSSEVAGSLYRADLDGVGVKALLETSEKITAVSLDVLDKRLFWIQYNREGSNSLICSCDYDGGSVHISKHPTQHNLFAMSLFGDRIFYSTWKMKTIWIANKHTGKDMVRINLHSSFVPLGELKVVHPLAQPKAEDDTWEPEQKLCKLRKGNCSSTVCGQDLQSHLCMCAEGYALSRDRKYCEDVNECAFWNHGCTLGCKNTPGSYYCTCPVGFVLLPDGKRCHQLVSCPRNVSECSHDCVLTSEGPLCFCPEGSVLERDGKTCSGCSSPDNGGCSQLCVPLSPVSWECDCFPGYDLQLDEKSCAASGPQPFLLFANSQDIRHMHFDGTDYGTLLSQQMGMVYALDHDPVENKIYFAHTALKWIERANMDGSQRERLIEEGVDVPEGLAVDWIGRRFYWTDRGKSLIGRSDLNGKRSKIITKENISQPRGIAVHPMAKRLFWTDTGINPRIESSSLQGLGRLVIASSDLIWPSGITIDFLTDKLYWCDAKQSVIEMANLDGSKRRRLTQNDVGHPFAVAVFEDYVWFSDWAMPSVMRVNKRTGKDRVRLQGSMLKPSSLVVVHPLAKPGADPCLYQNGGCEHICKKRLGTAWCSCREGFMKASDGKTCLALDGHQLLAGGEVDLKNQVTPLDILSKTRVSEDNITESQHMLVAEIMVSDQDDCAPVGCSMYARCISEGEDATCQCLKGFAGDGKLCSDIDECEMGVPVCPPASSKCINTEGGYVCRCSEGYQGDGIHCLDIDECQLGEHSCGENASCTNTEGGYTCMCAGRLSEPGLICPDSTPPPHLREDDHHYSVRNSDSECPLSHDGYCLHDGVCMYIEALDKYACNCVVGYIGERCQYRDLKWWELRHAGHGQQQKVIVVAVCVVVLVMLLLLSLWGAHYYRTQKLLSKNPKNPYEESSRDVRSRRPADTEDGMSSCPQPWFVVIKEHQDLKNGGQPVAGEDGQAADGSMQPTSWRQEPQLCGMGTEQGCWIPVSSDKGSCPQVMERSFHMPSYGTQTLEGGVEKPHSLLSANPLWQQRALDPPHQMELTQ
modifications: Pro-epidermal growth factor
- EGF-stimulated phosphorylation of Shc1 at both Tyr239 and Tyr240: significant phosphorylation of both Tyr239 and Tyr240 was detected
